EBV gp42 block = Epstein-Barr virus gp42 inhibitors, primary screen, biochemical, uHTS, fluorescence polarization. 220,000 compounds, 0.42% hits. Fluorescence polarization binding assay, mP read-out. inhibition, % (tested at 21.74 µM); in the data active = inhibition above about 50%
GLD-1 RNA inh = GLD-1/TGE RNA complex disruptors, primary screen, biochemical, fluorescence polarization; purified GLD-1 + fluorescein TGE RNA; inhibition, % at 5.96 µM; 320,000 compounds, 0.44% hits;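 active = percent inhibition above a per-plate cutoff, the plate mean of test compounds plus 3 SD, cut at about 30% in these data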;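 also: 0% = DMSO wells with GLD-1 and probe and 100% = wells lacking GLD-1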
Target sequence (Q17339 whole entry, looked up): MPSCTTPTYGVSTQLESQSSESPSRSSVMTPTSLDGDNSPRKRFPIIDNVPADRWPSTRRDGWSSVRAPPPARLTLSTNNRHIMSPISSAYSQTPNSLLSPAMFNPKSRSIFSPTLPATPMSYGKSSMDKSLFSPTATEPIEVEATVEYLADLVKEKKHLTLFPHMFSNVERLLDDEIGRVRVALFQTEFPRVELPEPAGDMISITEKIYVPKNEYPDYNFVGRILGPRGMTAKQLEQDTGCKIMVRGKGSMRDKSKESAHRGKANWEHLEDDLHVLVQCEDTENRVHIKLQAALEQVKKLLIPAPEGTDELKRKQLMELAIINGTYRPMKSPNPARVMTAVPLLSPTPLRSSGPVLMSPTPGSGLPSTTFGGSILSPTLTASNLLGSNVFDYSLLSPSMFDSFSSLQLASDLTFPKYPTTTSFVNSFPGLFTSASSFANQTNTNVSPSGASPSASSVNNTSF
BCLXL inh = inhibitors of human Bcl-xL, primary screen, biochemical, fluorescence polarization, HTS; GST-Bcl-xL / FITC-Bim BH3 peptide fluorescence polarization; inhibition, % at 10.9 µM; 320,000 compounds, 0.7% hits; AID 2129, 2009;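 active = inhibition above the mean of all tested compounds plus 3 SD, cutoff set per campaign, cut at about 30% in these data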;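 also: 0% = DMSO wells and 100% = unlabeled Bim-BH3 peptide competitor; inhibitors lower millipolarization by displacing the labeled peptide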
VIM-2 inh = VIM-2 metallo-beta-lactamase inhibitors, primary screen, biochemical, epi-absorbance readout, Pseudomonas aeruginosa enzyme. inhibition, % at 5.6 µM. 290,000 compounds, 0.89% hits. purified VIM-2, nitrocefin hydrolysis, epi-absorbance fluorescence. AID 1527, 2009;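 active = inhibition above the mean of all tested compounds plus 3 SD, cutoff set per screening run, cut at about 7.5% in these data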;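 also: red hydrolysis product quenches plate fluorescence so inhibitors raise well fluorescence; 0% = enzyme with DMSO and 100% = DMSO without enzyme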
IMP-1 inhibitor = IMP-1 metallo-beta-lactamase inhibitors, primary screen, biochemical, epi-absorbance readout, Pseudomonas aeruginosa enzyme; metallo-beta-lactamase IMP-1 (Pseudomonas aeruginosa); purified IMP-1, nitrocefin hydrolysis, epi-absorbance fluorescence; inhibition, % at 5.6 µM; 290,000 compounds, 0.45% hits; AID 1556, 2009;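 active = inhibition above the mean plus 3 SD of all compounds in the same screening run, cut at about 4.5% in these data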;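 also: 0% = IMP-1 with DMSO and 100% = DMSO wells lacking enzyme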
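Material – recombinant IMP-1 enzyme, purified · Amount – IMP-1 0.2 nM before substrate addition · Medium – HEPES buffer pH 7.1 with ZnSO4 and Brij 35 · Timing – 25 °C, 15 min preincubation, 25 min reaction · Measured by – plate fluorescence quenching by hydrolysis product, ex 480/em 530 nm · Read-out – percent enzyme inhibition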
MEX-5 binding = MEX-5 zinc finger RNA-binding disruptors – biochemical, C. elegans, fluorescence polarization, MLPCN library, primary screen; MEX-5/FITC-TCR2 RNA binding; active compounds read low; activity score (negative = inhibition of binding), % at 10 µM; AID 1832, 2009; 300,000 compounds, 0.38% hits;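 active = inhibition past about -25% in most replicates, and total fluorescence under double the plate's negative control median, limit read from the data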;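 also: 0% = DMSO and -100% = 5 µM competing unlabeled TCR2 RNA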
* hit, by the source's call; ? = inconclusive; . = not tested or not shown. The list is not random: actives were taken first. Their share in the collection is about 2.2%.

SMILES	EBV gp42 block	GLD-1 RNA inh	BCLXL inh	VIM-2 inh	IMP-1 inhibitor	MEX-5 binding
CC1CCc2sc(C(=O)NNC(=S)NC3CC3)cc2C1 (stereo not drawn)	.	3.2	-0.2	-1.0	2.2	-2.8
Clc1ccc(C2Nc3cccc4cccc(c34)N2)cc1Cl	.	3.7	21.2	3.1	6.1*	1.1
COc1cc(CNC(=O)c2ccccc2NC(=O)C2=C(C)OCCS2)cc(OC)c1OC	.	-6.7	7.0	-0.2	-2.6	-2.4
CC(=O)Nc1cccc(/C(C)=N/NC(=O)c2ccc(CN3CCOCC3)cc2)c1	-20.6	-4.3	2.7	-2.1	-2.4	1.4
COc1cccc(-c2nc(C(=O)NCCCN3CCOCC3)cc3c2[nH]c2ccccc23)c1	.	2.8	5.6	8.2*	2.9	-6.6
COc1cc(C2c3c(oc4ccccc4c3=O)C(=O)N2CCN2CCOCC2)cc(OC)c1OC (stereo not drawn)	.	6.0	4.5	.	.	2.1
Cc1ccc(S(=O)(=O)c2cc3c(=O)n4ccccc4nc3n(Cc3ccco3)c2=N)cc1	48.8	10.3	37.9*	4.3	-2.7	-10.1
CC1(OC(=O)C2CCCC2)C(=O)C=C2C=C(c3ccsc3)OC=C2C1=O (stereo not drawn)	5.2	14.1	14.6	.	.	-5.3
Cc1ccccc1CN1CCN(Cc2cc3ccccc3o2)CC1CCO (stereo not drawn)	.	7.1	5.7	-2.5	-2.6	-0.3
CC(C)(C)c1ccc(-c2n[nH]c(=S)n2CC2CCCO2)cc1 (stereo not drawn)	-26.2	-2.5	-25.1	-0.1	-2.8	0.8
CCC(=O)N1CCc2cc(S(=O)(=O)CCC(=O)NCc3ccccc3OC)ccc21	.	-5.6	-0.7	-2.9	-2.9	3.8
O=C(OC1CCCCC1)c1ccc2c(c1)C1C=CCC1C(C(=O)O)N2 (stereo not drawn)	87.6*	.	.	-3.4	-2.5	.
COc1ccc(-c2nc(CS(=O)CC(=O)NCc3cccnc3)c(C)o2)cc1 (stereo not drawn)	135.5*	-1.3	5.0	-0.5	0.3	-2.3
O=C(O)C(c1ccccc1)N1C(=O)c2ccccc2C1=O (stereo not drawn)	.	9.2	8.0	3.2	-5.8	-8.9
O=C(Nc1ccc(C(=O)N2CCCCC2)cc1)Nc1cccc(Cl)c1	.	5.7	6.0	-5.4	-4.1	1.1
Cc1cc(Nc2ccc(F)c(Cl)c2)n2nc(C)nc2n1	-4.2	-1.2	4.0	1.1	-5.3	-1.7
COc1ccc(CC(=O)NC2CCN(CC(=O)Nc3ccc4c(c3)OCCO4)CC2)cc1OC	4.5	5.9	0.3	-4.4	12.0*	-0.8
COc1cccc(CNC(=O)N2CCN(c3ccccc3)CC2)c1	.	-2.9	0.9	0.1	-3.5	-0.5
Fc1ccc(CSc2ccc3nnc(-c4ccccn4)n3n2)cc1	6.2	-1.1	4.8	9.3*	-4.6	-0.8
S=c1nc(-c2ccccc2)n(-c2ccccc2)[nH]1	.	2.6	-6.9	9.8*	-0.1	0.4
COCCn1c(=N)c(S(=O)(=O)c2ccc(F)cc2)cc2c(=O)n3cccc(C)c3nc21	.	-4.2	2.4	8.9*	-2.7	.
COc1ccc(NS(=O)(=O)c2ccc(C(=O)N(C)Cc3ccc(C)o3)cc2)cc1	.	1.8	.	.	.	.
Cc1ccc(C(=O)NCC(=O)OCC(=O)c2ccccc2)s1	.	-2.7	-2.2	.	.	.
O=c1[nH]c(NCCO)nnc1Cc1ccccc1	.	4.1	-2.1	-0.1	2.6	-1.1
C=CCn1cc(/C=C/c2cc[n+](C)cc2)c2ccccc21	.	56.6*	46.3*	10.3*	7.8*	?
COc1ccc2c(c1)c1nc3ccccc3nc1n2Cc1ccc(OC(C)C)c(OC)c1	80.0*	17.1	42.4*	-0.1	0.0	-72.9*
N#C/C(=C\c1cccnc1)C(=O)Nc1ccccc1[N+](=O)[O-]	.	23.9	34.1*	-2.2	-2.9	-0.4
CSc1cccc(Nc2ccc(S(=O)(=O)N3CCOCC3)cc2[N+](=O)[O-])c1	.	1.0	-0.1	.	.	.
